Test results reported in ChEMBL document CHEMBL2390841, “1,1-Difluoroethyl-substituted triazolothienopyrimidines as inhibitors of a human urea transport protein (UT-B): new analogs and binding model” (Bioorg Med Chem Lett, 2013).

Assays:
[1] = tested on: Liver microsomes; assay: Metabolic stability in rat liver microsomes assessed as parent compound remaining after 30 mins; assay type: ADME, Microsome; conditions: 0.5 h
In short: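 Compounds are incubated 30 min with rat liver microsomes plus NADPH, then organic-extracted and analysed by LCMS. Value is percent parent remaining.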

[2] = target: T1, Urea transporter 1 (Mus musculus, UniProt Q8VHL0); assay: Inhibition of UT-B in mouse acetamide-loaded erythrocyte assessed as increase of hypotonic lysis
T1 sequence (Q8VHL0 whole entry): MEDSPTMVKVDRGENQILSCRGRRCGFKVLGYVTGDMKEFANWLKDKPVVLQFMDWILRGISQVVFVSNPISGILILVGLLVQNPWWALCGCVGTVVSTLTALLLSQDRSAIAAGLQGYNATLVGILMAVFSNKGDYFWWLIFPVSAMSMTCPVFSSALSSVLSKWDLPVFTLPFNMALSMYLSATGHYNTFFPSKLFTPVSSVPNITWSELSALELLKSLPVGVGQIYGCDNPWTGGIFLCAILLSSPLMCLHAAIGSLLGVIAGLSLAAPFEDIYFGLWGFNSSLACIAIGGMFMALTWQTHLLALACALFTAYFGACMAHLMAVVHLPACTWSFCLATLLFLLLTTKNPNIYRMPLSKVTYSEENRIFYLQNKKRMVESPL
In short: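 Erythrocytes preloaded with acetamide are diluted into isosmolar PBS. Hypotonic lysis is read as near-infrared light absorbance; blocking UT-B-mediated acetamide efflux increases lysis. IC50 comes from a fit to a single-site saturation model.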

Structure (SMILES)	Stability [1] [%]	IC50 [2] [nM]
CC(F)(F)c1ccc(S(=O)(=O)c2nnn3c2nc(NCc2ccccc2)c2sccc23)cc1	79	> 800
CC(F)(F)c1ccc(S(=O)(=O)c2nnn3c2nc(NCC2CCC2)c2sccc23)cc1	24	> 800
CC(F)(F)c1ccc(S(=O)(=O)c2nnn3c2nc(NCc2ccco2)c2sccc23)cc1	14	353
CC(F)(F)c1ccc(S(=O)(=O)c2nnn3c2nc(NCc2ccsc2)c2sccc23)cc1	47	43

Further lines, results first:

Stability [1] [%]	IC50 [2] [nM]	Structure (SMILES)
75	> 800	CC(F)(F)c1ccc(S(=O)(=O)c2nnn3c2nc(NCC2CC2)c2sccc23)cc1
< 5	–	CCc1ccc(S(=O)(=O)c2nnn3c2nc(NCc2cccs2)c2sccc23)cc1
22	38	Cc1csc(CNc2nc3c(S(=O)(=O)c4ccc(C(C)(F)F)cc4)nnn3c3ccsc23)c1
